Assay outcomes as filed in PubChem.
Shown are actives, neighbours in structure and some others; about 1.8% of the full set was active somewhere.
M5 PAM = potentiates acetylcholine response at human M5 receptor; CHO-K1 hM5, Fluo-8 calcium, ACh EC20 PAM; 0% = ACh EC20, 100% = ACh EC100; activation, % at 3 µM; actives 0.3% (n = 360,000); P08912;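 active = activation above the run cutoff, the mean activation of all test compounds plus 3 SD, cut at about 18% in these data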
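System: CHO-K1 cell line with stable human muscarinic M5 receptor expression | Also added: EC20 acetylcholine as agonist stimulus | Compound: One concentration, 3 µM final (nominal) | Timing: Fluo-8 loading 80 min at 37 °C plus 30 min room temperature | Measured by: Fluo-8 calcium dye fluorescence, kinetic read | Read-out basis: % activation, ACh-normalized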
M4 antag = antagonists of human muscarinic M4 receptor (CHRM4); AID 624125; inhibition, % at 3 µM; P08173; CHO-hM4 cells, ACh EC80, Fluo-8 calcium fluorescence; actives 0.73% (n = 360,000);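 active = inhibition above its plate's cutoff, the mean inhibition of sample wells plus 3 SD, cut at about 27% in these data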
Target sequence (P08173 whole entry, looked up): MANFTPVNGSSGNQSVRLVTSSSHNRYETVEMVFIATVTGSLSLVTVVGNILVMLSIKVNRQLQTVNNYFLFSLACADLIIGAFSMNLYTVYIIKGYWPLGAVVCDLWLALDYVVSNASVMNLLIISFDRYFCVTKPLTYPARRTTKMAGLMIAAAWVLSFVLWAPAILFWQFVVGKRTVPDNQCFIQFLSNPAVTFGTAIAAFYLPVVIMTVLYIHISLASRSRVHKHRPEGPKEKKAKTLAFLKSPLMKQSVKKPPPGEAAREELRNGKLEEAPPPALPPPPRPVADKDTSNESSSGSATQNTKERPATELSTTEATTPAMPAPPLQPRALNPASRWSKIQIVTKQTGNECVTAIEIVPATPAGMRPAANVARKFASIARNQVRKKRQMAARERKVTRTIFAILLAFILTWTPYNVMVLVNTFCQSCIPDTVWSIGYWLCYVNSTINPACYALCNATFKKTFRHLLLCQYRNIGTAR
M5 antag = CHRM5 antagonism in calcium assay | CHO-hM5 cells, Fluo-8 calcium fluorescence, ACh EC80 | P08912 | inhibition, % at 3 µM | AID 624040 | actives 0.59% (n = 360,000);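 active = inhibition above a per-plate cutoff, the mean of that plate's test compounds plus 3 SD, cut at about 27% in these data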
M4 ag = CHRM4 agonism in calcium assay; actives 0.14% (n = 360,000); activation, % at 3 µM; CHO-K1 hM4/Gqi5, Fluo-8 calcium fluorescence; vehicle 0%, full acetylcholine response 100%; AID 624127;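 active = activation above the run mean over all test wells plus 3 SD, cut at about 32% in these data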;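 also: peak over basal fluorescence ratio per well then scaled between controls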
M4 PAM = potentiates acetylcholine response at human M4 receptor; P08173; CHO-K1 hM4/Gqi5, Fluo-8 calcium fluorescence, ACh EC20; 0% = ACh EC20, 100% = maximal ACh; activation, % at 3 µM; actives 0.4% (n = 360,000); AID 624126;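 active = activation above its plate's cutoff, the mean activation of sample wells plus 3 SD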
M5 ag = CHRM5 agonism in calcium assay | activation, % at 3 µM | CHO-K1 hM5 cells, Fluo-8 calcium fluorescence; 0% DMSO wells, 100% maximal acetylcholine response | actives 0.19% (n = 360,000) | P08912;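 active = activation above the run's mean over test compounds plus 3 SD, cut at about 23% in these data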;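 also: signal is peak over basal fluorescence ratio across the kinetic read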
Large screens that a line does not name were inactive.

COc1ccc([N+](=O)[O-])cc1NC(=O)C(C)c1ccccc1 (configuration not stated)	none
Cc1ccc(NC(=O)c2oc3ccc(S(=O)(=O)N4CCOCC4)cc3c2C)c(C)c1	none
CC(=O)NC(c1ccccc1)c1nc(-c2cnc3ccccc3c2)cs1 (configuration not stated)	none
CCOc1ccc(NC(=O)Nc2nc(SCC)ns2)cc1	M5 antag 33
Cc1cccc(OCCCc2c(C)n[nH]c2C)c1	none
CC1(C)NC(=O)N(CC(=O)OCC(=O)c2ccc(F)cc2)C1=O	none
Cc1c(C(=O)NCCC2=CCCCC2)oc2ccc(S(=O)(=O)N3CCOCC3)cc12	M5 antag 27.8
Cc1ccc(C)c(NC(=S)N(C)CCc2ccccn2)c1	M4 PAM 17.9
O=C1c2cccc3c(O)ccc(c23)C(=O)N1Cc1ccccc1	M4 antag 46.7, M5 antag 56.5, M4 ag 178.3, M5 ag 173.1
CCCC(=O)N(C1CC(C)C(C#N)(C#N)C1(C#N)C#N)N(C)C (configuration not stated)	M4 antag 47.2
CCOC(=O)N1CCN(c2nc3ccc(C(=O)c4ccccc4)cc3n3cnnc23)CC1	M4 PAM 31.4
COC(=O)CSc1nc(-c2ccccc2)nc2ccc(F)cc12	none
O=C(OCCN1CCCCC1)C1(c2ccccc2)CCCC1	M4 antag 91, M5 antag 99
Cc1nc2scc(C)n2c(=O)c1S(=O)(=O)NCC1CCN(Cc2ccc(Cl)cc2)CC1	M4 antag 65
CCC(Sc1nc2c(cnn2-c2ccc(Cl)cc2)c(=O)[nH]1)C(=O)OC (configuration not stated)	M4 antag 40
CSc1ccc(S(=O)(=O)NCC(=O)OCC(=O)N(Cc2ccccc2)C(C)C)cc1[N+](=O)[O-]	none
Cc1ccc(S(=O)(=O)N2CCC[C@H]2C(=O)OCc2nc3ccccc3s2)cc1	none
CC1CCCN(S(=O)(=O)c2ccc(Cl)s2)C1 (configuration not stated)	M5 PAM 19
CCOC(=O)CSc1nc(-c2ccccc2)nc2ccc(F)cc12	M4 PAM 28.5
CC(=O)c1ccc(OC(C)C(=O)OCC(=O)NCCc2ccccc2)cc1 (configuration not stated)	none
CC(Oc1ccc(Cl)cc1Cl)C(=O)NNC(=O)c1ccncc1 (configuration not stated)	none
COc1ccc(Cl)cc1NC(=O)CN(C)C(=O)c1ccc(COc2ccccc2)cc1	none
Cc1ccc(NC(=O)COC(=O)CC2CCCC2)cc1Cl	M5 PAM 23
COc1cc(/C=C2\SC(=S)N(NC(=O)c3ccc(O)cc3)C2=O)ccc1O	M4 antag 27, M4 ag 94, M5 ag 60
CCOC(=O)C1(Cc2ccc(Cl)cc2)CCN(C(C)Cc2ccc(O)c(OC)c2)CC1 (configuration not stated)	M5 antag 30
CCOC(=O)c1sc2nc(OCc3cccnc3)cc(C)c2c1N	M4 PAM 31.8
O=C(NCCOc1ccccc1)c1cc(C(=O)NCCOc2ccccc2)cc([N+](=O)[O-])c1	M5 antag 27
O=C(CC[C@H]1O[C@@H](n2ccc(=O)[nH]c2=O)[C@H](O)[C@@H]1O)NCc1cccc2ccccc12	M4 PAM 21
Cc1ccc(S(=O)(=O)n2nnc3ccccc32)c(C)c1C	M4 PAM 24.4
COc1ccccc1CN1CCC(CNS(=O)(=O)c2cc(-c3cc(C)no3)ccc2OC)CC1	M4 antag 32
C/C(=C\c1ccc(C)o1)C(=O)c1c(C)cc(C)[nH]c1=O	none
O=C(Cc1ccc(Br)cc1)OCC(=O)c1ccc2c(c1)OCCO2	M4 PAM 30
Cc1ccccc1C(=O)NNc1ncnc2c1cnn2C	none
COc1ccc(CN2CCNC(=O)C2CC(=O)N(Cc2nccn2C)C(C)C)c(OC)c1 (configuration not stated)	M4 PAM 31
COc1ccccc1/C=N/NC(=O)CC(=O)NCCc1ccccc1	none
Cc1cccc(C(C(=O)NC2CCCC2)N(C(=O)c2csnn2)C2CCCC2)c1 (configuration not stated)	none
CCC(=O)N1CCc2cc(S(=O)(=O)CCC(=O)Nc3nc(C)cs3)ccc21	M5 PAM 28
CCOc1ccccc1NC(=O)c1cc(-c2ccccn2)nc2ccccc12	none
CCCC(C)c1nnc(NC(=O)C2CCCO2)s1 (configuration not stated)	M4 antag 30
CCn1c(/N=C/c2ccccc2O)nc2ccccc21	none
CN(C)c1cc2c(c(N(C)C)c1)C(=O)c1ccccc1C2=O	M4 PAM 19.8
CN(Cc1cccs1)C(=O)c1cccc(S(=O)(=O)N2CCCCCC2)c1	none
CC(NC(=O)Cc1cccs1)C(c1cccs1)N1CCOCC1 (configuration not stated)	M4 PAM 35.6
O=C(c1ccc(Cl)c(Cl)c1)N1CCC(=O)N(C(COCc2ccccc2)Cc2ccccc2)CC1 (configuration not stated)	none
COc1ccccc1Cc1c(-c2cccc(Cl)c2)nc2ccc(Cl)cn12	none
COc1cc(/C=C2\SC(=Nc3ccccc3)N(CCc3c[nH]c4ccccc34)C2=O)ccc1OC(C)C(=O)O (configuration not stated)	none
Cc1c(Br)cc(C(=O)NCc2ccco2)c(C)c1C	none
CCCc1cc(=O)n2nc(N3CCC(C(=O)Nc4cccc(C(C)=O)c4)CC3)sc2n1	none
Cc1sc2ncn(CC(=O)N3CCN(c4ccc(F)cc4)CC3)c(=O)c2c1S(=O)(=O)N1CCOCC1	none
CS(=O)(=O)N(CC(=O)Nc1ccc(Br)cc1)C1CCCCC1	none
Cc1cccc(C(=O)Nc2cccc(C(=O)Nc3cc(C)ccn3)c2)c1	none
CC(C)c1ccc(CNC(=O)C(=O)Nc2nccs2)cc1	none
CCOC(=O)C1[C@H]2C(=O)N(C(C)c3ccc(OC)cc3)C[C@]23C=C[C@H]1O3 (some centres not stated)	M4 antag 75
Nc1cc(OCc2ccccc2)ccc1OCc1ccccc1	none
CC(=NNC(=O)c1ccncc1)c1ccccc1O	none
CCOC(=O)c1ccc(N=C2C(=S)N(c3ccc(C(=O)OCC)cc3)C(=N)N2/N=C/c2ccccc2)cc1	M4 antag 99, M5 antag 87
COc1ccc(-n2c(C)nn(C)c2=O)cc1	none
COc1ccc2c(c1)cc1c(=O)n(CC(=O)NC(C)CCc3ccccc3)nc(C)n12 (configuration not stated)	M4 PAM 15
